Assay results: ChEMBL document CHEMBL1146238, “Prenylated xanthones from the root bark of Cudrania tricuspidata” (J Nat Prod, 2007)

Target: T1, Amine oxidase [flavin-containing] A (Mus musculus, UniProt Q64133)
T1 sequence (Q64133 whole entry): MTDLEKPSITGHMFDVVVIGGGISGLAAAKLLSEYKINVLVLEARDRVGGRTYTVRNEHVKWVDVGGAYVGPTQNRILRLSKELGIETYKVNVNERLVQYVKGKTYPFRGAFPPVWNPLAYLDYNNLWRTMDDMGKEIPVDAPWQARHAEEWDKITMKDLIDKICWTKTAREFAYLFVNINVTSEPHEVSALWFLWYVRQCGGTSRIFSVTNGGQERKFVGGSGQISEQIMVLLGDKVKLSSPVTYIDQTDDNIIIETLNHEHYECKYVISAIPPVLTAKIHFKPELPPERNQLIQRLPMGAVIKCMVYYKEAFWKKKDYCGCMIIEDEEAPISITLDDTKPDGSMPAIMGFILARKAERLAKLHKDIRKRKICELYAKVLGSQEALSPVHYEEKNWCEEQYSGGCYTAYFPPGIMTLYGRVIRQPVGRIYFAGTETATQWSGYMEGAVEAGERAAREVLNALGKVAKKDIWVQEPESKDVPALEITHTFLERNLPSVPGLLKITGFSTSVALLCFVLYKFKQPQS
Experiment: Inhibition at monoamine oxidase in mouse brain
Assay type: tissue-based
How it was run: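 Enzyme source: mouse brain mitochondrial fraction. Substrate kynuramine, with MAO converting it to 4-hydroxyquinoline. That product is read fluorometrically at excitation 315 nm and emission 380 nm. Compounds go in as DMSO solutions, with DMSO kept below 3%. Iproniazid serves as the positive control. Result reported as IC50.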

Structure (SMILES) | IC50
CC(C)=CCc1c(O)cc2c(c1O)C(=O)C[C@@H](c1cc3c(cc1O)OC(C)(C)C=C3)O2 [CUDRAFLAVANONE A] | 89.7 µM
CC(C)=CC1Oc2cc(O)ccc2-c2oc3cc4c(c(O)c3c(=O)c21)C=CC(C)(C)O4 (stereo unspecified) [CUDRAFLAVONE A] | > 150 µM
CC(C)=CCc1c(-c2ccc(O)cc2O)oc2cc3c(c(O)c2c1=O)C=CC(C)(C)O3 [CUDRAFLAVONE B] | 80 µM
C=CC(C)(C)c1c(O)cc(O)c2c(=O)c3c(CC=C(C)C)c(O)c(O)cc3oc12 [CUDRATRICUSXANTHONE A] | 88.3 µM
CC(C)=CCc1c(O)c(O)cc2oc3c4c(cc(O)c3c(=O)c12)OC(C)C4(C)C (stereo unspecified) [CUDRATRICUSXANTHONE J] | > 150 µM

Results, then the molecule that gave them:

IC50 | Structure (SMILES)
> 150 µM | COc1c(CC=C(C)C)c(O)c2c(=O)c3cc(O)c(O)cc3oc2c1CC=C(C)C [CUDRATRICUSXANTHONE K]
> 150 µM | C=CC(C)(C)c1c(O)cc(O)c2c(=O)c3cc(O)c(O)cc3oc12 [CUDRATRICUSXANTHONE L]
> 150 µM | C=CC(C)(C)c1c(O)cc(O)c2c(=O)c3c(CCC(C)(C)O)c(O)c(O)cc3oc12 [CUDRATRICUSXANTHONE M]
> 150 µM | C=CC(C)(C)c1c(O)cc(O)c2c(=O)c3c(CC=C(C)C)c(OC)c(O)cc3oc12 [CUDRAXANTHONE C]
> 150 µM | C=CC(C)(C)c1c(O)cc2oc3c(CC=C(C)C)c(O)c(O)cc3c(=O)c2c1O [CUDRAXANTHONE L]
> 150 µM | C=CC(C)(C)c1c(O)cc2oc3c4c(c(O)cc3c(=O)c2c1O)OC(C)(C)C=C4 [ISOCUDRAXANTHONE K]
